ChEMBL document CHEMBL1135519, “Structure-activity relationships on phenylalanine-containing inhibitors of histone deacetylase: in vitro enzyme inhibition, induction of differentiation, and inhibition of proliferation in Friend leukemic cells” (J Med Chem, 2002)

Legend:
Histone deacetylase HD2 = target: T1, Histone deacetylase HD2 (Zea mays, UniProt Q94F81); assay: Inhibition of in vitro enzyme activity measured in a highly purified maize Histone deacetylase 2 preparation
T1 sequence (Q94F81 whole entry): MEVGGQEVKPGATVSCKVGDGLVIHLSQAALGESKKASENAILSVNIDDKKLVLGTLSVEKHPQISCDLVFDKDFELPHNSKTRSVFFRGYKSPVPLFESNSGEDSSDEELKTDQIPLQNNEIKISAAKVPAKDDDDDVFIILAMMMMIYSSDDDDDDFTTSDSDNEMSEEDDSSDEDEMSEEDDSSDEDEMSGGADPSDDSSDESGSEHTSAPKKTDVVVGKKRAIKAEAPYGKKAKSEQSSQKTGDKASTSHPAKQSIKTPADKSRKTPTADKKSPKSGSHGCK

Histone deacetylase = assay: Inhibition of in vitro enzyme activity measured in partially purified rat liver Histone deacetylase preparation; type: tissue-based
[1] = test system: Friend leukemia cell line; assay: Tested […] for the inhibition of proliferation of friend leukemic cells; type: functional; details: Mus musculus
Method in brief: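 MEL DS19 murine erythroleukemia (Friend) cells, log phase, kept in DMEM with 10% FBS and penicillin/streptomycin at 37 °C in 5% CO2. Seeded at 4 × 10⁴ cells/well with serial compound dilutions; screened at 10 and 50 µM, then dose-response. DMSO at 0.1% in controls. Cells counted by Casy counter after 72 h. Proliferation given as percent of solvent control.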

Row | Compound | IC50 (Histone deacetylase HD2) | IC50 (Histone deacetylase) | IC50 [1]
1 | COC(=O)[C@@H](NC(=O)CCCCCCC(=O)NO)C(C)C | 900 nM | 380 nM | 6200 nM
2 | O=C(CCCCCCC(=O)N[C@@H](Cc1ccccc1)C(=O)Nc1ccccc1)NO |  | 790 nM | 15000 nM
3 | COC(=O)[C@H](Cc1ccc(-c2ccccc2)cc1)NC(=O)CCCCCCC(=O)NO | 210 nM | 290 nM | 840 nM
4 | O=C(CCCCCCC(=O)N[C@H](Cc1ccccc1)C(=O)O)NO | 750 nM | 1540 nM | > 100000 nM
5 | CC(/C=C/C(=O)NO)=C\[C@@H](C)C(=O)c1ccc(N(C)C)cc1 [TRICHOSTATIN] |  |  | 40 nM
6 | COC(=O)[C@H](Cc1c[nH]c2ccccc12)NC(=O)CCCCCCC(=O)NO | 120 nM | 320 nM | 13000 nM
7 | COC(=O)[C@H](Cc1ccc(OC)cc1)NC(=O)CCCCCCC(=O)NO | 250 nM | 800 nM | 11000 nM
8 | O=C(CCCCCCC(=O)N[C@@H](Cc1ccccc1)C(=O)NCc1ccccc1)NO | 140 nM | 460 nM | 69000 nM
9 | COC(=O)[C@H](Cc1ccc2ccccc2c1)NC(=O)CCCCCCC(=O)NO | 40 nM | 510 nM | 5200 nM
10 | O=C(CCCCCCC(=O)N[C@@H](Cc1ccccc1)C(=O)NCCc1ccccc1)NO | 330 nM | 260 nM | 72000 nM
11 | COC(=O)[C@@H](Cc1ccccc1)NC(=O)CCCCCCC(=O)NO | 760 nM | 880 nM | 28000 nM

Results, then the molecule that gave them:

Row | IC50 (Histone deacetylase HD2) | IC50 (Histone deacetylase) | IC50 [1] | Compound
12 | 850 nM | 1340 nM | 35000 nM | COC(=O)[C@H](Cc1ccc([N+](=O)[O-])cc1)NC(=O)CCCCCCC(=O)NO
13 | 500 nM | 800 nM | 15000 nM | COC(=O)[C@H](Cc1ccccc1)NC(=O)CCCCCCC(=O)NO
14 | 520 nM | 330 nM | > 100000 nM | O=C(CCCCCCC(=O)N[C@@H](Cc1ccccc1)C(=O)N1CCCC1)NO
15 | 35 nM | 310 nM | 15000 nM | O=C(CCCCCCC(=O)N[C@@H](Cc1cccc2ccccc12)C(=O)NCCc1ccccc1)NO
16 | 340 nM | 390 nM | 76000 nM | O=C(CCCCCCC(=O)N[C@H](Cc1ccccc1)C(=O)NCCc1ccccc1)NO
17 | 380 nM | 1010 nM | 58000 nM | O=C(CCCCCCC(=O)N[C@@H](Cc1ccccc1)C(=O)NCCCc1ccccc1)NO
18 | 700 nM | 410 nM | 5900 nM | COC(=O)[C@H](Cc1cccs1)NC(=O)CCCCCCC(=O)NO
19 | 1100 nM | 840 nM | 64000 nM | NC(=O)[C@H](Cc1ccccc1)NC(=O)CCCCCCC(=O)NO
20 | 1000 nM |  | 990 nM | O=C(CCCCCCC(=O)Nc1ccccc1)NO [VORINOSTAT]
21 | 320 nM | 1150 nM |  | O=C(CCCCCCC(=O)NO)NO [SUBEROHYDROXAMIC ACID]
22 | 360 nM | 130 nM | 22000 nM | COC(=O)[C@H](Cc1cccc2ccccc12)NC(=O)CCCCCCC(=O)NO
